In brackets after ≈: the same amount, converted by molar mass. Activity calls are given as the source filed them. The calls are words filed in the database; no cut-off is given here.

Assay [1] deals with Nakaseomyces glabratus. As to the kind of experiment: Antifungal activity against Candida glabrata isolate 21229 with missense mutation in ERG6 gene at 2 mM. It counts as functional, organism-based. A digest of the protocol: (§1)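 Compound incorporated at 2 mM into YEPD agar. Cell suspensions at 10^7 down to 10^3 cells per ml were spotted at 10 µl each, dried and incubated 48 h at 37°C. Growth was compared with spots on YEPD agar without inhibitor.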

The test system of assay [2] is Nakaseomyces glabratus. Description: Antifungal activity against Candida glabrata isolate 21230 at 2 mM. The assay is classed as functional, organism-based. A digest of the protocol:
as §1

Assay [3] relates to Nakaseomyces glabratus. Description: Antifungal activity against wild-type Candida glabrata isolate 21231 by Etest method. The assay is classed as functional.
Assay [4] concerns Nakaseomyces glabratus. As to the kind of experiment: Antifungal activity against Candida glabrata isolate 21230C by disk diffusion method. It counts as functional. A digest of the protocol: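 The strain is the ura3 derivative of clinical isolate 21230 complemented with a centromeric plasmid carrying wild-type ERG6, tested as for the parent isolate. Isolates were maintained on YEPD agar.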

Assay [5] concerns Nakaseomyces glabratus. As to the kind of experiment: Antifungal activity against Candida glabrata isolate 21230 with silent mutations in ERG4, ERG5 genes and nonsense mutation in ERG6 gene by disk diffusion method. The assay is classed as functional. For orientation: Agar diffusion results depend on both activity and mobility in agar.
Assay [6] deals with Nakaseomyces glabratus. As to the kind of experiment: Antifungal activity against wild-type Candida glabrata isolate 21231 by disk diffusion method. The assay is classed as functional.
In assay [7] the test system is Nakaseomyces glabratus. As to the kind of experiment: Antifungal activity against Candida glabrata isolate 21230 with silent mutation in ERG4, ERG5 genes and nonsense mutation in ERG6 gene by Etest method. It counts as functional.

Consider `Cn1c(=O)c2c(ncn2C)n(C)c1=O`, for which the outcome in assay [1] and in assay [2] was Active.
`C[C@@H]1[C@H](O)[C@@H](C)/C=C/C=C/C=C/C=C/C=C/C=C/C=C/[C@H](O[C@@H]2O[C@H](C)[C@@H](O)[C@H](N)[C@@H]2O)C[C@@H]2O[C@](O)(C[C@@H](O)C[C@@H](O)[C@H](O)CC[C@@H](O)C[C@@H](O)CC(=O)O[C@H]1C)C[C@H](O)[C@H]2C(=O)O` [AMPHOTERICIN B]: the MIC in assay [3] worked out at 0.047 µg/mL (≈ 0.0509 µM); in assay [7], 0.125 µg/mL (≈ 0.135 µM). The results for the “inhibition zone (IZ)” value in assay [4], in assay [5] and in assay [6] were 29 mm, 13 mm and 27 mm, respectively.
For `Clc1ccc(COC(Cn2ccnc2)c2ccc(Cl)cc2Cl)cc1` (stereo not drawn) [ECONAZOLE], the entries for the “inhibition zone (IZ)” value in assay [5] and in assay [6] were 35 mm and 25 mm, respectively.
In the case of `OC(Cn1cncn1)(Cn1cncn1)c1ccc(F)cc1F` [FLUCONAZOLE], the MIC came out at 6 µg/mL (≈ 19.6 µM) in assay [3] and 1 µg/mL (≈ 3.27 µM) in assay [7]. In addition, the “inhibition zone (IZ)” value in assay [5] is 29 mm; in assay [6], 21 mm.
On to `CC(=O)N1CCN(c2ccc(OCC3COC(Cn4ccnc4)(c4ccc(Cl)cc4Cl)O3)cc2)CC1` (stereo not drawn) [KETOCONAZOLE], for which the figures for the MIC in assay [3] and in assay [7] were 0.19 µg/mL (≈ 0.358 µM) and 0.064 µg/mL (≈ 0.12 µM), respectively. Besides, the “inhibition zone (IZ)” value was found to be 43 mm in assay [5] and 33 mm in assay [6].
With `Clc1ccc(COC(Cn2ccnc2)c2ccc(Cl)cc2Cl)c(Cl)c1` (stereo not drawn) [MICONAZOLE], the results for the “inhibition zone (IZ)” value in assay [5] and in assay [6] were 29 mm and 21 mm, respectively.
Regarding `C[C@@H](c1ncncc1F)[C@](O)(Cn1cncn1)c1ccc(F)cc1F` [VORICONAZOLE], the “inhibition zone (IZ)” value in assay [5] came to 39 mm; in assay [6] it was 30 mm.
The corresponding values for NYSTATIN are 19 mm and 31 mm.

A word on the MIC: it is the lowest concentration found to suppress growth.

For the origin of these results see ChEMBL document CHEMBL1275527, “A nonsense mutation in the ERG6 gene leads to reduced susceptibility to polyenes in a clinical isolate of Candida glabrata” (2008).
